Results on three molecules are retold here after ChEMBL document CHEMBL3102812 (J Med Chem, 2013).

Data set [1] deals with Trypanosoma cruzi. The data set can be described thus: Antitrypanosomal activity against Trypanosoma cruzi Tulahuen 6 infected in Swiss mouse assessed as mouse survival at 100 mg/kg, po qd administered on day 8 post-infection for 20 days followed by 10 days non-treatment period followed by three cycles of immunosuppression measured on day 58 post-infection by microscopic analysis. It is filed as functional, organism-based. Details: dose 100 mg/kg.

For data set [2], the system named is Trypanosoma cruzi. The data set can be described thus: Antitrypanosomal activity against Trypanosoma cruzi Tulahuen 6 infected in Swiss mouse assessed as mouse survival at 100 mg/kg, po qd administered on day 8 post-infection measured on same day by microscopic analysis. Format: functional, organism-based. Also noted: dose 100 mg/kg.
Data set [3] deals with Mus musculus. The data set can be described thus: Toxicity in Swiss mouse at 20 mg/kg, po. The note with it: in vivo.
Data set [4] relates to Trypanosoma cruzi. In words: Antitrypanosomal activity against Trypanosoma cruzi Tulahuen 6 infected in Swiss mouse assessed as reduction in blood parasitemia at 20 mg/kg, po qd administered on day 8 post-infection for 10 days by microscopic analysis. Details: dose 20 mg/kg. Format: functional, organism-based. The gist of the method: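 Infected Swiss mice dosed orally at 20 mg/kg once daily for up to 10 days starting day 8 pi; blood parasitemia followed by microscopy throughout dosing, scored as cleared or not during the dosing period.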

Data set [5] can be described thus: Plasma concentration in Swiss mouse at 20 mg/kg, po after 24 hrs by LC/MS analysis.
A short description of data set [6]: Plasma concentration in Swiss mouse at 20 mg/kg, po after 0.5 hrs by LC/MS analysis.
The test system of data set [7] is Trypanosoma cruzi. In words: Antitrypanosomal activity against Trypanosoma cruzi Tulahuen 6 amastigotes infected in rat L6 cells after 96 hrs by colorimetric method. It is filed as functional, organism-based. Conditions: Tulahuen 6, L6, 96 h.
In data set [8] the test system is Mus musculus. In words: Toxicity in Swiss mouse assessed as weight loss at 50 mg/kg, po bid for 2.5 days. The note with it: in vivo, 60 h. Format: organism-based. Also noted: dose 50 mg/kg, route oral. Summed up: (§1)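 Acute toxicity by stepwise cumulative oral dosing in two mice per compound: 25 and/or 50 mg/kg twice daily for 2.5 days to […]; animals observed for 1 week after the last dose for adverse effects and weight loss.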

In data set [9] the test system is Mus musculus. The data set can be described thus: Toxicity in Swiss mouse assessed as weight loss at 25 mg/kg, po bid for 2.5 days. Also noted: dose 25 mg/kg, route oral. Conditions: in vivo, 60 h. Format: organism-based. Summed up: as §1
For data set [10], the system named is Trypanosoma cruzi. In words: Antitrypanosomal activity against Trypanosoma cruzi Tulahuen 6 infected in Swiss mouse at 5 mg/kg, po qd administered on day 8 post-infection for 20 days followed by 10 days non-treatment period followed by three cycles of immunosuppression measured on day 58 post-infection by PCR analysis. It is filed as functional, organism-based. Also noted: dose 5 mg/kg.

In data set [11] the test system is Trypanosoma cruzi. In words: Antitrypanosomal activity against Trypanosoma cruzi Tulahuen 6 infected in Swiss mouse assessed as mouse survival at 10 mg/kg, po qd administered on day 8 post-infection for 20 days followed by 10 days non-treatment measured on day 37 post-infection by microscopic analysis. It is filed as functional, organism-based. Details: dose 10 mg/kg.

The test system of data set [12] is Trypanosoma cruzi. In words: Antitrypanosomal activity against Trypanosoma cruzi Tulahuen 6 infected in Swiss mouse assessed as mouse survival at 10 mg/kg, po qd administered on day 8 post-infection for 20 days measured on day 28 post-infection by microscopic analysis. It is filed as functional, organism-based. Details: dose 10 mg/kg. Summed up:
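Outbred female Swiss mice (~8 weeks) infected with mouse-passaged Tulahuen TcVI trypomastigotes; oral dosing once daily for 20 days from day 8 post-infection, suspension in 0.5% HPMC, 0.4% Tween 80, 0.5% benzyl alcohol, 5% DMSO in water; blood parasitemia by microscopy (LOD 20 000 parasites/mL); mice with recurring parasitemia euthanized; survival counted per starting group; 10-day untreated period days 28–37.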

In data set [13] the test system is Trypanosoma cruzi. The data set can be described thus: Antitrypanosomal activity against Trypanosoma cruzi Tulahuen 6 infected in Swiss mouse assessed as mouse survival at 5 mg/kg, po qd administered on day 8 post-infection for 20 days followed by 10 days non-treatment measured on day 37 post-infection by microscopic analysis. It is filed as functional, organism-based. Details: dose 5 mg/kg.

The subject of data set [14] is Trypanosoma cruzi. The data set can be described thus: Antitrypanosomal activity against Trypanosoma cruzi Tulahuen 6 infected in Swiss mouse assessed as mouse survival at 5 mg/kg, po qd administered on day 8 post-infection for 20 days measured on day 28 post-infection by microscopic analysis. Format: functional, organism-based. Also noted: dose 5 mg/kg.
In data set [15] the test system is Trypanosoma cruzi. In words: Antitrypanosomal activity against Trypanosoma cruzi Tulahuen 6 infected in Swiss mouse assessed as mouse survival at 10 mg/kg, po qd administered on day 8 post-infection measured on same day by microscopic analysis. Format: functional, organism-based. Also noted: dose 10 mg/kg.
Data set [16] concerns Trypanosoma cruzi. The data set can be described thus: Antitrypanosomal activity against Trypanosoma cruzi Tulahuen 6 infected in Swiss mouse assessed as mouse survival at 5 mg/kg, po qd administered on day 8 post-infection measured on same day by microscopic analysis. Format: functional, organism-based. Details: dose 5 mg/kg.
The test system of data set [17] is Mus musculus. The data set can be described thus: Oral bioavailability in Swiss mouse at 20 mg/kg by LC/MS analysis. It is filed as ADME, organism-based. The note with it: in vivo.
A short description of data set [18]: Half life in Swiss mouse at 20 mg/kg, po by LC/MS analysis. Format: ADME, organism-based. Details: dose 20 mg/kg, route oral. The note with it: in vivo.
The nature of data set [19]: Volume of distribution at steady state in Swiss mouse at 2 mg/kg, iv and 20 mg/kg, po by LC/MS analysis. It is filed as ADME, organism-based. Conditions: in vivo, read-out: Vdss.
Data set [20] in a line: Half life in Swiss mouse at 2 mg/kg, iv by LC/MS analysis. Format: ADME, organism-based. Also noted: dose 2 mg/kg, route intravenous. The note with it: in vivo.
Data set [21] can be described thus: Plasma clearance in Swiss mouse at 2 mg/kg, iv and 20 mg/kg, po by LC/MS analysis. Format: ADME, organism-based.
The nature of data set [22]: Kinetic aqueous solubility of the compound in phosphate buffer at pH 6.5 by nephelometric analysis.
A short description of data set [23]: Kinetic aqueous solubility of the compound in phosphate buffer at pH 2 by nephelometric analysis. The note with it: phosphate buffer.
Data set [24] can be described thus: Partition coefficient, log D of the compound at pH 7.4 by chromatographic method. The note with it: octanol/water.
The target of a further data set is Cytochrome P450 3A4 (Homo sapiens, UniProt P08684). The data set can be described thus: Inhibition of CYP3A4 in human liver microsomes assessed as 6beta-hydroxylation of testosterone. (Microsomes from liver hold many membrane-bound enzymes, among them those of drug oxidation.)
Cytochrome P450 3A4, sequence (P08684 whole entry): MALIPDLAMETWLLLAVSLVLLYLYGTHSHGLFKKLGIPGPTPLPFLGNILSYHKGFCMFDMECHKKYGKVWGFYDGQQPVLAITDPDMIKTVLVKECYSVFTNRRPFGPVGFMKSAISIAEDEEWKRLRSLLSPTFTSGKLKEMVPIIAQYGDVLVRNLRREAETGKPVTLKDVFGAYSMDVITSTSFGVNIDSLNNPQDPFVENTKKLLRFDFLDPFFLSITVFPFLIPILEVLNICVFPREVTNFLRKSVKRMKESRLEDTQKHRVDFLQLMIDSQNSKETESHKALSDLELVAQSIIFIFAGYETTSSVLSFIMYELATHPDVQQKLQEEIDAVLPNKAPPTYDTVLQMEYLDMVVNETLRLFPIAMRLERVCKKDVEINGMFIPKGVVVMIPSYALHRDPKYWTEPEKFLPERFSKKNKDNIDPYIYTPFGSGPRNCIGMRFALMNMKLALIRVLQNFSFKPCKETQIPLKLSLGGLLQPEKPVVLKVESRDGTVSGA

Structures are written as SMILES. Converted amounts (≈) assume the structure as drawn. The source made the active and inactive calls. A value given as a limit tells only on which side of the number the result lay.

For `O=C(Cn1ccnc1[N+](=O)[O-])NCc1ccccc1`, the result in the data set with Trypanosoma cruzi [1] was inactive. Further, the result in the data set on Trypanosoma cruzi [2] was Active.

In general, IC50 refers to the concentration at which inhibition is half-maximal. As to `CC(C)(C)NC(=O)N1CCC(NC(c2ccc(C(F)(F)F)cc2)c2cccnc2)CC1` (stereo unspecified), in the data set with Mus musculus [3], the Activity result is “Non-toxic”. In addition, in the data set with Trypanosoma cruzi [4], the result was inactive. The molecule further returned a concentration at 24 h in data set [5] of 1 nM. In data set [6], the concentration at 0.5 h came out at 3260 nM. Also, the IC50 in the data set on Trypanosoma cruzi [7] stood at 0.061 µM.

As a reminder, the half-life is the time needed for the level to fall by half in the phase considered. One may read the kinetic solubility as solubility judged after dilution from a stock solution rather than from solid. By chromatographic logD is commonly meant lipophilicity estimated from chromatographic retention. Higher therefore signals higher lipophilicity. For `O=C([C@@H](c1ccc(Cl)cc1)c1cccnc1)N1CCN(c2ccc(C(F)(F)F)cc2)CC1`, the Activity result in the data set on Mus musculus [8], in the data set with Mus musculus [9] and with Mus musculus [3] was “Non-toxic” throughout. Moreover, the result with Trypanosoma cruzi [10] was inactive. Also, the outcome with Trypanosoma cruzi [11], in the data set with Trypanosoma cruzi [12], in the data set on Trypanosoma cruzi [13], with Trypanosoma cruzi [14], with Trypanosoma cruzi [15] and in the data set on Trypanosoma cruzi [16] was Active. Also, the F in the data set with Mus musculus [17] was 64%. Also, the half-life is 8.2 h in [18] and 5.9 h in data set [20]. For the same molecule, the Vd in data set [19] stood at 4.2 L/kg. This molecule also returned a clearance in data set [21] of 7.7 mL/min/kg. Further, the results for the solubility (kinetic) in [22] and in data set [23] were 1.6 µg/mL (≈ 3.48 µM) and above 100 µg/mL, respectively. In addition, the chromatographic logD in data set [24] stood at 4.5. The IC50 at Cytochrome P450 3A4 is 15 µM.
